From ChEMBL document CHEMBL4706740, “Structure-Activity Study of Nitazoxanide Derivatives as Novel STAT3 Pathway Inhibitors” (ACS Med Chem Lett, 2021) come the findings set out here.

Usually IC50 stands for the concentration needed to halve the response being measured. Broadly, the Cmax is the peak of the concentration-time curve.

Series [1] can be described thus: Elimination Half life in Sprague-Dawley rat at 25 mg/kg, IG. In kind it is ADME, organism-based. The settings on record: in vivo, po, read-out: beta t1/2 (converted). In short, it runs like this:
(§1)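 Rats, n = 3 per group, received a single dose either intragastrically (25 mg/kg) or intravenously (5 mg/kg). Plasma concentration–time curves were used to derive t1/2α, t1/2β, Vd/F, CL/F, AUC0–∞, Tmax and Cmax. Absolute oral bioavailability was calculated from the ig and iv data.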

The subject of series [2] is HeLa. Kind of series: Induction of cell cycle arrest in human HeLa cells assessed as accumulation at S phase at 10 uM measured after 24 hrs by flow cytometry analysis (reference value: 34.04%). In kind it is functional.
The target of series [3] is Signal transducer and activator of transcription 3 (Homo sapiens) (UniProt P40763). Put plainly: Inhibition of STAT3 transcriptional activity in human HeLa cells assessed as downregulation of cyclin D1 expression upto 80 uM after 24 hrs by western blot analysis. In kind it is cell-based. The settings on record: dose microM <=80, time […]. The essentials: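 HeLa cells treated 24 h with a concentration series. Total cell lysates probed by Western blot with specific antibodies for the STAT3 target gene products cyclin D1, c-Myc and survivin.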

Series [4] deals with HeLa. Put plainly: Cytotoxicity against human HeLa cells assessed as inhibition of cell viability measured after 48 hrs by MTT assay. In kind it is functional, cell-based. The essentials: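 Growth was read by MTT assay and IC50 taken from dose–response curves. Values are averages of three independent experiments.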
In general terms: Tetrazolium assays rely on reduction of a dye to a coloured formazan, in cell work by metabolically active cells.

Series [5] has as its system HeLa. Kind of series: Effect on Src level in human Hela cells upto 80 uM after 24 hrs by Western blot analysis. In kind it is functional, cell-based. Conditions: dose microM <=80, time […].
Series [6] in a line: Apparent clearance in Sprague-Dawley rat at 5 mg/kg, iv. Type of series: ADME, organism-based. Conditions: in vivo, read-out: CL(app) (converted). In short, it runs like this:
as §1

Series [7] is described as follows: Cmax in Sprague-Dawley rat at 25 mg/kg, IG. In kind it is ADME, organism-based. On the set-up: route […], dose 25 mg/kg. Conditions: in vivo, po. The essentials: as §1
A short description of series [8]: Selectivity index, ratio of inhibition of IL-6 induced STAT3 transcriptional activity to inhibition against HEK-Blue IL-6 cells assessed as reduction in cell viability at 10 uM.
Series [9] concerns the target Tyrosine-protein kinase JAK2 (Homo sapiens) (UniProt O60674). Kind of series: Inhibition of Jak2 phosphorylation at Tyr1007/1008 in human Hela cells upto 80 uM after 24 hrs by Western blot analysis. Conditions: dose microM <=80, time […]. In kind it is cell-based. (A western blot detects proteins with antibodies after separation by electrophoresis.)
The next series relates to Caco-2. Put plainly: Antiproliferative activity against human Caco-2 cells assessed as cell growth inhibition measured after 48 hrs by MTT assay. Type of series: functional, cell-based. The settings on record: Caco-2, 48 h.
For series [10], the system named is HeLa. Kind of series: Induction of apoptosis in human HeLa cells assessed as late apoptotic cells at 10 uM incubated for 24 hrs by Annexin V-FITC/PI staining based flow cytometry (reference value: 4.7%). Type of series: functional. (A flow cytometer gives signals particle by particle.)

Calls of active or inactive are those of the source. The calls are words filed in the database; no cut-off is given here.

Signal transducer and activator of transcription 3 (Homo sapiens), sequence (P40763 whole entry): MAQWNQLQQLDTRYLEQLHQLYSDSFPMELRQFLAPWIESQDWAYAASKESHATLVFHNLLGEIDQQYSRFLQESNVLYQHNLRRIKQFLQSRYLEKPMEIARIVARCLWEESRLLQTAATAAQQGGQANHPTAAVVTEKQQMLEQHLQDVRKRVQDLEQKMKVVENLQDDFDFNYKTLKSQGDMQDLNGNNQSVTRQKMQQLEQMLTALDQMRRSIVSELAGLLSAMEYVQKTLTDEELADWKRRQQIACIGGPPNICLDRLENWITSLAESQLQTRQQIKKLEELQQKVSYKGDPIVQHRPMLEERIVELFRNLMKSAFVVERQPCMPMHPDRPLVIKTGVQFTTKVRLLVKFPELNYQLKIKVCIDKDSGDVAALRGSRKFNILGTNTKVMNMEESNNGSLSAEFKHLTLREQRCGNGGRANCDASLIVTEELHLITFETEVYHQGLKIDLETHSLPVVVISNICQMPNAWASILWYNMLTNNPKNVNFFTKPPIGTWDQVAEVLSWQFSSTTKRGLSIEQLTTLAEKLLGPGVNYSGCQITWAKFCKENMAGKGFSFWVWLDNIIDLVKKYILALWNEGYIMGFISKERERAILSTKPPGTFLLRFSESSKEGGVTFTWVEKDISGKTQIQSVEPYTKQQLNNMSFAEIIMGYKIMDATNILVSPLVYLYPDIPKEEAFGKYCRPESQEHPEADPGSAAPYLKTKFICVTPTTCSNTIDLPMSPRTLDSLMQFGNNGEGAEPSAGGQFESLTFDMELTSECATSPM
Tyrosine-protein kinase JAK2 (Homo sapiens), sequence (O60674 whole entry): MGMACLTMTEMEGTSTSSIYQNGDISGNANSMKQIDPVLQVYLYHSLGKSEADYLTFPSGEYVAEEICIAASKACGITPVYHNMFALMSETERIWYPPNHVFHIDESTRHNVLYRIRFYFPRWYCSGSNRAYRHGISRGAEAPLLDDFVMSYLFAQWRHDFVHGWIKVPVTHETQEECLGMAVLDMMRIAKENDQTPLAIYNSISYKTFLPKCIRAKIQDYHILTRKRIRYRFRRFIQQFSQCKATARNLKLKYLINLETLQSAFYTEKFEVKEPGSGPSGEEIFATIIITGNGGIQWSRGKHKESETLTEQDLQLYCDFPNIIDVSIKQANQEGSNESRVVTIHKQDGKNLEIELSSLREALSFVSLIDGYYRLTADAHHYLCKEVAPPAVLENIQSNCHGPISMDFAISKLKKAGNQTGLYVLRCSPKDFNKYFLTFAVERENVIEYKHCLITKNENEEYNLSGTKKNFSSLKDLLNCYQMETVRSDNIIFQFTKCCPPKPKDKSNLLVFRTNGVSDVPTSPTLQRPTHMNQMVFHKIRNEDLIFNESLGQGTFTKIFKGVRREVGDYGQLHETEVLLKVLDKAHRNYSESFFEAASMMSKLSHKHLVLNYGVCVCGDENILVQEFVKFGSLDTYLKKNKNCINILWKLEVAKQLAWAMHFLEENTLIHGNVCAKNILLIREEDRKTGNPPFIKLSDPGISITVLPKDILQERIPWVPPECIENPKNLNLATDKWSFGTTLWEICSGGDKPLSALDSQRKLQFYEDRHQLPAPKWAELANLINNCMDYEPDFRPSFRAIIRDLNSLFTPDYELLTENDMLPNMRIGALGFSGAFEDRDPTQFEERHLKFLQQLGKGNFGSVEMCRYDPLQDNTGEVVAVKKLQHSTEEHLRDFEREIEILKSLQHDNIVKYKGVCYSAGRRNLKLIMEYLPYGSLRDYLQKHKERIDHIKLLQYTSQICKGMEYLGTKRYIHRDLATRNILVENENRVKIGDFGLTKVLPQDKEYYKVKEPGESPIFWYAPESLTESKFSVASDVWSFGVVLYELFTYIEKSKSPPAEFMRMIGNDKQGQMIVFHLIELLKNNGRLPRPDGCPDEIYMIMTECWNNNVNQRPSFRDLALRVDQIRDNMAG

Take `CC(=O)Oc1ccccc1C(=O)Nc1ncc([N+](=O)[O-])s1` [NITAZOXANIDE]: the half-life in [1] was 48 min. Also, the Activity in the series with HeLa [2] stood at 28.45%; in the series with HeLa [10], 5.32%. Further, the inhibition entry in [3] is “Dose-dependent effect”. Further, the IC50 in the series on HeLa [4] was 35 µM; in the series with Caco-2, 26.8 µM. Besides, in the series on HeLa [5], the outcome was inactive. In addition, in series [6], the clearance was 8.33 mL/min/kg. The same compound had a Cmax in [7] of 1000 ng/mL. Besides, in series [8], the “Selectivity Index” value turned out to be 2.8. For the same compound, the inhibition entry in series [9] is “inactive”.
